Results published in ChEMBL document CHEMBL2157930, “Synthesis and structure-activity relationship of berberine analogues in LDLR up-regulation and AMPK activation” (2012).
Calls of active or inactive are those of the source.

Key:
HepG2 [1] = experiment: Up regulation of LDLR expression in human HepG2 cells at 10 uM after 12 hrs by RT-PCR relative to untreated control; format: functional
How it was run: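 HepG2 cells (MEM, 10% FBS, about 70% confluent) treated at 10 uM for 12 h. LDLR mRNA measured by real-time RT-PCR, reverse transcription 42 °C for 15 min. Normalized to β-actin by the comparative threshold cycle method and expressed as fold of untreated control (set to 1). Mean ± SEM of 3 separate experiments.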

HepG2 [2] = experiment: Induction of AMPKalpha phosphorylation in human HepG2 cells after 4 hrs by Western blot analysis relative to untreated control; format: cell-based
How it was run: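 HepG2 cultured as above, about 70% confluent, then exposed to a range of concentrations for 4 h. Western blot for Thr172-phospho-AMPKa and total AMPKa, densitometry, p-AMPKa as a percentage of total, relative to untreated cells. Mean ± SEM of 3 experiments.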

HepG2 [3] = experiment: Increase in AMPKalpha phosphorylation in human HepG2 cells at 10 uM after 4 hrs by Western blot analysis relative to untreated control; format: cell-based
How it was run: (§1)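 HepG2 cells in MEM with 10% FBS and antibiotics, 37 °C, 5% CO2, plated the day before to about 70% confluence. Treated with vehicle or compound at 10 uM for 4 h. Whole-cell lysates were run on SDS-PAGE and Western blotted for Thr172-phospho-AMPKa and total AMPKa. Bands were scanned and p-AMPKa was expressed as a percentage of total AMPKa. Mean ± SEM of 3 experiments.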

HepG2 [4] = experiment: Increase in total AMPKalpha level in human HepG2 cells at 10 uM after 4 hrs by Western blot analysis relative to untreated control; format: functional, cell-based; how it was run: as §1
HepG2 [5] = experiment: Induction of AMPKalpha phosphorylation in human HepG2 cells at 10 uM by Western blot analysis relative to untreated control; format: cell-based; conditions: TDE = time-dependent effect
How it was run: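 Time course in HepG2: cells given 10 uM for different time intervals. Western blot for Thr172-phospho-AMPKa and total AMPKa, bands quantified, p-AMPKa as a percentage of total, compared with untreated cells. Mean ± SEM of 3 repeats.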

L6 = experiment: Induction of AMPKalpha phosphorylation in rat L6 cells; format: cell-based
HepG2 [6] = experiment: Increase in AMPKalpha phosphorylation in human HepG2 cells at 10 uM after 4 hrs by Western blot analysis relative to untreated control relative to total AMPKalpha level; format: cell-based; how it was run: as §1

SMILES: COc1cc(Br)c2cc3[n+](cc2c1O)CCc1cc2c(cc1-3)OCO2.[Cl-]
- fold change (FC) (HepG2 [1]): 0.94

SMILES: COc1ccc2cc3[n+](cc2c1F)CCc1cc2c(cc1-3)OCO2.[Cl-]
- fold change (FC) (HepG2 [1]): 1

SMILES: CCOc1cc2c(cc1OC)CC[n+]1cc3c(OC)c(OC)ccc3cc1-2.[Cl-]
- fold change (FC) (HepG2 [1]): 1

SMILES: COc1cc2cc3[n+](cc2cc1OC)CCc1cc2c(cc1-3)OCO2.[Cl-] [PSEUDOBERBERINE]
- Activity (HepG2 [2]): Dose-dependent effect
- Activity (HepG2 [3]): Active
- Activity (HepG2 [4]): Active
- Activity (HepG2 [5]): tde
- Activity (L6): Active
- fold change (FC) (HepG2 [6]): 2.6
- fold change (FC) (HepG2 [1]): 3.23

SMILES: CCOc1cc2c(cc1OC)CC[n+]1cc3cc(OC)c(OC)cc3cc1-2.[Cl-]
- fold change (FC) (HepG2 [1]): 0.96

SMILES: [Cl-].c1c2c(cc3c1OCO3)-c1cc3cc4c(cc3c[n+]1CC2)OCCO4
- fold change (FC) (HepG2 [1]): 0.96

SMILES: COc1ccc2cc3n(cc-2c1=O)CCc1cc2c(cc1-3)OCO2
- Activity (HepG2 [3]): Active

SMILES: COc1cc2cc3[n+](cc2cc1OC)CCc1c-3ccc(OC)c1OC.[Cl-]
- fold change (FC) (HepG2 [1]): 0.92

SMILES: COc1ccc2cc3[n+](cc2c1O)CCc1cc2c(cc1-3)OCO2
- Activity (HepG2 [3]): Active

SMILES: CCOc1cc2c(cc1OC)-c1cc3ccc(OC)c(OC)c3c[n+]1CC2.[Cl-]
- fold change (FC) (HepG2 [1]): 1.02

SMILES: CCOc1cc2c(cc1OC)-c1cc3cc(OC)c(OC)cc3c[n+]1CC2.[Cl-]
- fold change (FC) (HepG2 [1]): 1.04

SMILES: COc1ccc2c(c1OC)CC[n+]1cc3c(OC)c(OC)ccc3cc1-2.[Cl-]
- fold change (FC) (HepG2 [1]): 0.89

SMILES: COc1ccc2cc3[n+](cc2c1Cl)CCc1cc2c(cc1-3)OCO2.[Cl-]
- fold change (FC) (HepG2 [1]): 1.12

SMILES: COc1cc2c(cc1O)-c1cc3ccc(OC)c(OC)c3c[n+]1CC2.[Cl-] [COLUMBAMINE CHLORIDE]
- fold change (FC) (HepG2 [1]): 1.15

SMILES: COc1cc2c(c(OC)c1OC)-c1cc3ccc(OC)c(OC)c3c[n+]1CC2.[Cl-]
- fold change (FC) (HepG2 [1]): 0.88

SMILES: CCOc1cc2cc3[n+](cc2cc1OC)CCc1cc2c(cc1-3)OCO2.[Cl-]
- fold change (FC) (HepG2 [1]): 0.91

SMILES: COc1ccc2cc3[n+](cc2c1OC)CCc1cc2c(cc1-3)OCO2.[Cl-] [BERBERINE CHLORIDE]
- Activity (HepG2 [3]): Active
- Activity (HepG2 [4]): Active
- fold change (FC) (HepG2 [6]): < 3.2
- fold change (FC) (HepG2 [1]): 2.35

SMILES: COc1cc2cc3[n+](cc2c(Cl)c1OC)CCc1cc2c(cc1-3)OCO2.[Cl-]
- fold change (FC) (HepG2 [1]): 0.92
